# Sampled rows, rich in hits. Any-hit rate of the full collection: about 2%.
# PvdQ acylase – blocks Pseudomonas aeruginosa PvdQ acylase activity. 0.063% of 340,000 active. purified PvdQ acylase, fluorescence plate reader. inhibition, % at 10 µM; in the data active means inhibition above about 30%, passing the limit was not always enough;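 further: 0% = vehicle neutral wells and 100% = reference inhibitor wells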
# PLC-gamma1 inh – blocks human PLC-gamma1 enzyme activity | purified PLC-gamma1, fluorogenic substrate, fluorescence | AID 720700 | P19174 | inhibition, % at 12.2 µM | 0.84% of 370,000 active; in the data active means inhibition above about 9.5%
# IMP-1 inh-1 – blocks Pseudomonas aeruginosa IMP-1 metallo-beta-lactamase; purified IMP-1, nitrocefin hydrolysis, epi-absorbance fluorescence; inhibition, % at 5.6 µM; 0.45% of 290,000 active; AID 1556;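 active means inhibition above the mean plus 3 SD of all compounds in the same screening run, cut at about 4.5% in these data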;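 further: 0% = IMP-1 with DMSO and 100% = DMSO wells lacking enzyme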
#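 Assay system: purified IMP-1; Quantity: IMP-1 0.2 nM before substrate addition; Medium: HEPES buffer pH 7.1 with ZnSO4 and Brij 35; Incubation: 15 min enzyme–compound preincubation, then 25 min nitrocefin reaction, 25 °C; Signal: fluorescence quenching readout, ex 480/em 530 nm; Controls: DMSO with and without IMP-1; Repeats: singlicate testing.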
# VIM-2 inhibitor – inhibitors of Pseudomonas aeruginosa VIM-2 metallo-beta-lactamase; purified VIM-2, nitrocefin hydrolysis, epi-absorbance fluorescence; inhibition, % at 5.6 µM; 0.89% of 290,000 active;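 active means inhibition above the mean of all tested compounds plus 3 SD, cutoff set per screening run, cut at about 7.5% in these data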;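 further: red hydrolysis product quenches plate fluorescence so inhibitors raise well fluorescence; 0% = enzyme with DMSO and 100% = DMSO without enzyme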
# PLC-beta3 inh – inhibitors of human phospholipase C beta3; inhibition, % at 12.2 µM; Q01970; 0.18% of 370,000 active; Purified PLC-beta3, fluorogenic substrate, fluorescence; in the data active means inhibition above about 11%;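 further: 0% = median of compound wells on plate and 100% = full blocker control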
# Target sequence (Q01970 whole entry, looked up): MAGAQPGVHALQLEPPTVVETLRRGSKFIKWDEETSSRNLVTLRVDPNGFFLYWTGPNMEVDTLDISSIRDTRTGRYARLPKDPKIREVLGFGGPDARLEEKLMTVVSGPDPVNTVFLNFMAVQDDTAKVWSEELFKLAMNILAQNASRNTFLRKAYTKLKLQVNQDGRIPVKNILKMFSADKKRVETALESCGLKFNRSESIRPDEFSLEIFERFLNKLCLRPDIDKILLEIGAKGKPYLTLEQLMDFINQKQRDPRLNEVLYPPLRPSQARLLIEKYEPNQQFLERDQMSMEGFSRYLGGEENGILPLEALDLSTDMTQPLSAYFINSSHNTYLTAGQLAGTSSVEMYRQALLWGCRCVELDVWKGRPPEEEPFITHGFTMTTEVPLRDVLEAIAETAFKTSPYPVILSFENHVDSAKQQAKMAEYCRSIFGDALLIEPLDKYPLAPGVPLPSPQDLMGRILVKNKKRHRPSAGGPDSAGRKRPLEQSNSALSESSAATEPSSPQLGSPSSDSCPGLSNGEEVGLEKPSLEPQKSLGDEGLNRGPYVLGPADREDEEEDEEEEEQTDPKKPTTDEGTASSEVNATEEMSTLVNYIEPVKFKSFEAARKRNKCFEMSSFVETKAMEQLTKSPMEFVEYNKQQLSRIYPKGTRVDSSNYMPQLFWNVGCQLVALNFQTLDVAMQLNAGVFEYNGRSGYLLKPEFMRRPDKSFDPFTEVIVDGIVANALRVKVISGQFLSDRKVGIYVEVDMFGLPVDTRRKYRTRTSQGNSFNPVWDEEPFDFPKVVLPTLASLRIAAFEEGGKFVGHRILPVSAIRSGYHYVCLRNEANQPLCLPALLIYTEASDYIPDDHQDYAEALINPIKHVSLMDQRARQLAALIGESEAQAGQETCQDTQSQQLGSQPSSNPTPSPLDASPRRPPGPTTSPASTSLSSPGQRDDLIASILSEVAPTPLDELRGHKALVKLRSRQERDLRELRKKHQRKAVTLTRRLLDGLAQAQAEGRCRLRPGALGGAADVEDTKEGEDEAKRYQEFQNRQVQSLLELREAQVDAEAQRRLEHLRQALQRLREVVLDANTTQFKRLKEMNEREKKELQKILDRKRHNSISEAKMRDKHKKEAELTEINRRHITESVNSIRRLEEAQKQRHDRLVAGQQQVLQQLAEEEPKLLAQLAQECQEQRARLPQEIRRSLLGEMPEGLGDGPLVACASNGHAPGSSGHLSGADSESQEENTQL
# IMP-1 inh-2 – blocks IMP-1 metallo-beta-lactamase in VIM-2 selectivity screen; shares compounds with VIM-2 inhibitor; purified IMP-1, nitrocefin hydrolysis, epi-absorbance fluorescence; inhibition, % at 5.6 µM; 1,300 tested, under 10 active; AID 1856; call rule not given here;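 further: 0% = enzyme with vehicle and 100% = vehicle without enzyme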
# VIM-2 FRET ctr – VIM-2 FRET inhibition, artifact counter-screen | shares compounds with VIM-2 inhibitor | purified VIM-2, CCF2 FRET substrate hydrolysis | inhibition, % at 5.6 µM | 23% of 1,300 active;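 active means inhibition above the mean of all tested compounds plus 3 SD, cut at about 19% in these data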;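 further: 0% = VIM-2 plus DMSO and 100% = no enzyme wells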
# TEM-1 counter – TEM-1 inhibition, counter-screen for VIM-2 inhibitors | shares compounds with VIM-2 inhibitor | Purified TEM-1, nitrocefin hydrolysis, epi-absorbance fluorescence | inhibition, % at 5.6 µM | 3% of 1,300 active | AID 1866;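 active means inhibition above that campaign's mean inhibition plus 3 SD, cut at about 0.46% in these data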;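 further: 0% = TEM-1 with DMSO and 100% = TEM-1 with 100 µM potassium clavulanate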
# VIM-2 confirm 2 – confirmation of P. aeruginosa VIM-2 metallo-beta-lactamase inhibitors | purified VIM-2, nitrocefin hydrolysis, epi-absorbance | 96% of 1,300 active | shares compounds with VIM-2 inhibitor | AID 2187 | inhibition, % at 5.6 µM;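 active means inhibition of the VIM-2 beta-lactamase enzyme above about 11% from the earlier first-round screen, limit read from the data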;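 further: 0% = VIM-2 with DMSO and 100% = buffer wells without enzyme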
# * = called active by the depositor; i = inactive; · = no result shown.
SMILES,PvdQ acylase,PLC-gamma1 inh,IMP-1 inh-1,VIM-2 inhibitor,PLC-beta3 inh,IMP-1 inh-2,VIM-2 FRET ctr,TEM-1 counter,VIM-2 confirm 2
CCCCN1CN2Cc3cc(OC)ccc3C2CS1(=O)=O (stereo unspecified),·,-9,·,·,-10,·,·,·,·
O=[N+]([O-])c1ccc(Cl)c(-c2ccc(/C=N/n3cnnc3)o2)c1,12,-21,-2,45*,-3,-4,-1,-6,52*
Cc1ccc(-c2ccc(/C=N\n3cnnc3)o2)c(Br)c1,-11,-4,-3,13*,-9,-3,6,-6,24*
CCOC(=O)c1[nH]c(C(=O)O)c(CCC(=O)OC)c1C,2,0,1,22*,-2,1,49*,-5,32*
CC(Oc1ccc2c3c(c(=O)oc2c1)CCCC3)C(=O)NCc1ccccn1 (stereo unspecified),7,-26,1,8.5*,-50,·,·,·,·
COc1ccc(C(=O)N/N=C\c2coc3ccc(C)cc3c2=O)cc1,-2,-2,8.7*,-2,-8,·,·,·,·
CC(Oc1ccc2c3c(c(=O)oc2c1)CCC3)C(=O)NCCCn1ccnc1 (stereo unspecified),-23,-1,-2,27*,-11,-3,-1,-6,39*
CC(Oc1ccc2c3c(c(=O)oc2c1)CCC3)C(=O)NCc1ccccn1 (stereo unspecified),-3,-5,0,21*,-15,-2,3,-5,29*
Cc1nc(-c2ccccn2)nc(SCC(=O)c2ccc(F)cc2)c1Cl,6,3,-6,50*,-3,-5,-24,-6,67*
COC(=O)c1ccsc1NC(=O)C1=COCCO1,3,-6,-1,13*,-3,-2,-3,-5,12*
O=c1[nH]c(=S)[nH]c2nc(-c3cccs3)cc(C(F)(F)F)c12,-30,-37,-5,13*,-54,-3,4,-7,15*
O=C(c1ccccc1)N1CCC(Oc2cccnc2)CC1,·,1,·,·,0,·,·,·,·
COC(=O)N1C[C@H](OC(=O)c2ccc(-c3ccccc3)cc2)[C@H]2C[C@@H]1c1ccccc1O2,·,0,·,·,-1,·,·,·,·
N#CC1=C(N)Oc2cc(N)ccc2C1c1cccnc1 (stereo unspecified),-15,-26,-1,-3,-23,·,·,·,·
COc1ccccc1C(=O)Nc1nnc(SCC(=O)NCC2CCCO2)s1 (stereo unspecified),-6,-3,0,15*,-12,-3,33*,-6,21*
Cc1ccc(CNC(=O)C(OC(=O)c2ccco2)C(C)C)cc1 (stereo unspecified),-9,2,-1,0,-2,·,·,·,·
COCCCNc1c2c3c(cccc3[nH]c1=O)C(=O)c1ccccc1-2,5,i,-3,34*,i,73*,4,137*,87*
COc1ccc(Oc2nc(-c3ccccn3)ncc2OC)cc1,7,1,-5,16*,1,-4,-24,-5,25*
S=c1[nH]nc(-c2ccc(Cl)cc2)n1-c1ccc2c(c1)OCCO2,2,-11,-3,3,-8,·,·,·,·
CCN1CCN(c2ccc(NC(=O)c3ccc(Br)o3)cc2)CC1,-6,1,-1,15*,-14,-3,-2,-4,24*
O=C(O)/C=C\C(=O)NCc1ccccc1,-9,0,-2,-2,1,·,·,·,·
CC(=O)N1CCc2c1cccc2S(=O)(=O)NC(CC(C)C)C(=O)Nc1ccc(Cl)c(Cl)c1 (stereo unspecified),·,0,·,·,-1,·,·,·,·
CCC(C)[C@H](NC(=O)[C@H](CC(C)C)NC(=O)OC(C)(C)C)C(=O)N[C@@H](Cc1ccccc1)C(=O)OC (stereo partly specified),·,3,·,·,0,·,·,·,·
Cc1cc(C(=O)N/N=C/c2cccc([N+](=O)[O-])c2O)n[nH]1,-7,3,-4,-3,-1,·,·,·,·
OCCN1CCN(Cc2cc(Cl)c3cccnc3c2O)CC1,-19,-28,-2,-3,-39,·,·,·,·
SMILES,PvdQ acylase,PLC-gamma1 inh,IMP-1 inh-1,VIM-2 inhibitor,PLC-beta3 inh,IMP-1 inh-2,VIM-2 FRET ctr,TEM-1 counter,VIM-2 confirm 2
COC(=O)[C@]12C[C@H](CC(=O)N3CCSCC3)C(=O)N(Cc3ccco3)C1=C[C@H](C(C)C)O[C@@H]2C1CC1,·,0,·,·,2,·,·,·,·
O=C(OCC(=O)N1CCN(C(=O)c2ccco2)CC1)c1cc(-c2ccco2)nc2ccccc12,0,·,1,15*,·,-4,-19,-7,11*
CCCc1cc(=O)oc2c3c(cc(OCC(=O)N4CCC[C@H]4C(=O)O)c12)OC(C)(C)CC3,0,i,0,45*,i,-3,71*,-5,50*
COc1ccc(CCn2c(=N)c(C(=O)NCCN3CCOCC3)cc3c(=O)n4cccc(C)c4nc32)cc1OC,-9,-11,-3,19*,-14,-3,0,-6,27*
COc1ccc(C(C(=O)N(C)C2CCCC2)N(Cc2ccc(F)cc2)C(=O)c2cc(C)[nH]n2)cc1OC (stereo unspecified),·,5,·,·,2,·,·,·,·
Cc1ccc(-c2n[nH]c(=S)n2/N=C/c2ccc(C(=O)O)cc2)cc1,-10,2,-4,18*,-9,-4,35*,-7,23*
CC1=NN(c2cccc([N+](=O)[O-])c2)C(=O)C1,-10,2,-3,-5,1,·,·,·,·
COC(=O)[C@]12C[C@H](CC(=O)N3CCN(C(=O)C4CC4)CC3)C(=O)N(CCc3ccc(OC)c(OC)c3)C1=C[C@H](C(C)(C)C)O[C@@H]2C,·,0,·,·,-1,·,·,·,·
CNCc1cc(Br)c(OCC(=O)Nc2ccccc2OC)c(OC)c1,-10,0,-2,13*,0,-4,1,-4,27*
Cc1c(OCC(=O)N2CCC(C(N)=O)CC2)ccc2c3c(c(=O)oc12)CCC3,-11,-3,-4,23*,-1,-2,2,-19,43*
O=c1[nH]c(CN2CCN(c3ccccc3)CC2)nc2ccccc12,-8,-4,-2,-1,-5,·,·,·,·
CN1CCN(c2nnc(-c3ccc(F)cc3)c3ccccc23)CC1,-8,-1,-1,31*,-7,-1,6,-3,42*
CCOc1ccc(Nc2cc(C)nc(-n3nc(C)cc3C)n2)cc1,7,2,-5,17*,2,-4,-64,-7,43*
Cc1cc(Nc2c(C)cccc2C)n2nc(C)nc2n1,2,0,-3,0,-1,·,·,·,·
Cc1nc2ncccn2c1-c1csc(Nc2ccc(O)cc2)n1,-11,-11,-2,17*,-7,-4,16,-11,28*
